GRIN3A LBD mod – binders of NR3A ligand-binding domain, primary screen, biophysical, differential scanning fluorimetry, uHTS | Tm shift relative to glycine control, % at 25 µM | AID 1259313, 2017 | Glutamate receptor ionotropic, NMDA 3A (GRIN3A) ligand-binding domain | actives 2.5% (n = 340,000) | NR3A LBD differential scanning fluorimetry, Tm shift; 0% = protein alone, 100% = glycine-bound protein;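 active = melting temperature shift of at least 10% of the positive control shift, at one fixed dose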
Lipid droplet – inhibitors of hepatocyte lipid droplet formation, primary screen, imaging, high-throughput imaging, BODIPY stain; AID 1656, 2009; AML12 mouse hepatocytes, oleate lipid droplets; actives 0.4% (n = 240,000); inhibition, % at 6.5 µM;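 active = lipid droplet intensity inhibited by at least 50%, with more than 500 cells counted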
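Test system: AML12 hepatocytes (mouse); reagent: oleate loading, 100 µM; dosing: one dose, 6.5 µM compound; incubation: overnight exposure; signal: fluorescence imaging, 20x objective, two fields per well; read-out basis: % inhibition of corrected integrated BODIPY droplet signal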
GASC-1 inh – inhibitors of GASC-1 histone demethylase, primary screen, biochemical, fluorescence, DELFIA europium; actives 0.069% (n = 330,000); Lysine-specific demethylase 4C (Homo sapiens), Q9H3R0; GST-JMJD2C(1-420) H3K9me3 demethylation; AID 2099, 2009; inhibition, % at 2.35 µM;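 active = more than half of a compound's replicate wells show inhibition beyond 50%, single wells judged on their own value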;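 note: signal counts dimethyl H3K9 product captured on neutravidin plate; 0% = median of DMSO wells and 100% = 0.3 times that DMSO median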
NPR1 activator – GC-A stimulated cGMP production enhancers – HEK293 GC-A cells, cGMP TR-FRET, EC30 ANP, primary screen; 0% at EC30 ANP, 100% saturating ANP; AID 1671463, 2021; Atrial natriuretic peptide receptor 1 (Homo sapiens), P16066; activation, % at 10 µM; actives 0.14% (n = 370,000); in the data active = activation above about 40%
Target sequence (P16066 whole entry, looked up): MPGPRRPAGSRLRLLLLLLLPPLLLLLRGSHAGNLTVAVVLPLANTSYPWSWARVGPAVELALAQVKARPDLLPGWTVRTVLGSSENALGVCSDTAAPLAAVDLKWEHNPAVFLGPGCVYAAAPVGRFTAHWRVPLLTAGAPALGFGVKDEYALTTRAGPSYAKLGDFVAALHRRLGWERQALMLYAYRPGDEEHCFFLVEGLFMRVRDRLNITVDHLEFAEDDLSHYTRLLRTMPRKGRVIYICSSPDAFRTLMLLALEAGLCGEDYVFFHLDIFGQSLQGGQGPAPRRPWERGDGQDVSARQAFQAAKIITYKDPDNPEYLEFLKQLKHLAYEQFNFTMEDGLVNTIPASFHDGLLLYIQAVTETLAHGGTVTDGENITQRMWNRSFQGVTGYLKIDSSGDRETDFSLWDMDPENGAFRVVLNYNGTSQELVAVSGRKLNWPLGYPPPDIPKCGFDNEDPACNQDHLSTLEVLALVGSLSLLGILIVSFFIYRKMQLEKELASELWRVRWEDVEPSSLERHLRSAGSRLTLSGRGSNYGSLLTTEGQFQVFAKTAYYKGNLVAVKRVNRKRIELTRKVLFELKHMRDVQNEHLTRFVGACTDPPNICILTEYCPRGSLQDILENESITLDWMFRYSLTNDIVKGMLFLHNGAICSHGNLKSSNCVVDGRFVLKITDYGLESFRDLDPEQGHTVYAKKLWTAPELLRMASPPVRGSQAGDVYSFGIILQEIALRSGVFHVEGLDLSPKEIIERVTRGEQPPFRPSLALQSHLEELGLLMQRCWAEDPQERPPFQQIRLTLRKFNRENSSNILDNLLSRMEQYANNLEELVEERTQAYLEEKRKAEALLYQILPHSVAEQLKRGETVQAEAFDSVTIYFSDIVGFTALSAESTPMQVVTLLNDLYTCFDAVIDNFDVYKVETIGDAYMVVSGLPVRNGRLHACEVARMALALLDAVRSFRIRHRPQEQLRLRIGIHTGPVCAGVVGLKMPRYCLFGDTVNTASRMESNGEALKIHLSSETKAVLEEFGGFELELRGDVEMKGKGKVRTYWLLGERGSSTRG
NPR2 activator – human GC-B receptor activators, primary screen, HEK293 GC-B cells, cGMP TR-FRET, EC30 CNP; Atrial natriuretic peptide receptor 2 (Homo sapiens), P20594; 0% at EC30 CNP, 100% saturating CNP; activation, % at 10 µM; actives 0.11% (n = 370,000);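 active = activation at 10 µM reaching about 35% in either raw or pattern-adjusted values, limit read from the data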
aDG glyco up – activators of alpha-DG glycosylation, primary screen, uHTS, Pro5-aDG cells, AlphaScreen. AID 624168, 2012. alpha-DG glycosylation AlphaScreen (IIH6); 0% Pro5, 100% B10-LARGE cell signal. activation, % at 10 µM. actives 0.22% (n = 360,000);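 active = activation of at least 8% versus controls, or a plate z-score of at least 8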;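 note: Pro5 are CHO cells carrying HIG-tagged alpha-DG that lacks glycosylation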
Starred values were filed as active, the others as inactive; i = inactive; ? = inconclusive; / = no result given. Compounds with a hit are over-represented: about 3% of the library has one in this group of screens.

SMILES | GRIN3A LBD mod | Lipid droplet | GASC-1 inh | NPR1 activator | NPR2 activator | aDG glyco up
CC(=O)Nc1cc(-c2ccccc2Cl)cn2c(-c3ccc(S(C)(=O)=O)cc3)cnc12 | / | / | / | 17.5 | 42.7* | -0.5
NC1=NC2(CCCCC2)N(c2ccc(F)cc2)C(N)=N1 | 20.1* | -2.2 | -11.8 | 2.6 | 2.4 | 0.1
Oc1ccc(C[C@H]2CNC(=S)N2CC2CCCN2C[C@H](Cc2ccc(O)cc2)N2C[C@H](Cc3ccc(O)cc3)N(CC3CCCCC3)C2=S)cc1 (stereo partly specified) | 18.5* | / | / | -3.1 | 2.1 | -0.6
Cc1cccc(NC(=O)NCCc2ccc(Cl)cc2)c1 | 7.0 | -15.1 | i | 1.1 | -1.8 | 0.7
Cc1cccc(/C=N/NC(=O)c2cc(-c3cccnc3)nc3c2c(C)nn3-c2ccccc2)c1 | 23.5* | -16.4 | -4.4 | -5.4 | -1.9 | -0.1
COc1cc(/C=N\Nc2nncn2N)ccc1OC(C)=O | 0.8 | 1.5 | 1.5 | -3.8 | 3.9 | -0.1
N#Cc1c(SCc2ccccc2)nc(N2CCOCC2)c2c1CCCC2 | -0.8 | / | -4.4 | 35.0 | 37.5* | -0.2
CCOC(=O)Cc1cc(=O)n2[nH]c(C)c(-c3ccc(Cl)cc3)c2n1 | -8.2 | / | 4.0 | 44.1* | 45.4* | -0.2
Cc1cccc(-n2ncc3c(Nc4ccc(F)cc4)ncnc32)c1 | 24.4* | 8.8 | 14.8 | 4.7 | -4.3 | 0.0
C[C@@H]1CCCCO[C@@H](CN(C)C(=O)CCC(F)(F)F)[C@@H](C)CN([C@H](C)CO)C(=O)c2cc(NS(=O)(=O)c3cccs3)ccc2O1 | / | / | / | 4.2 | 6.0 | /
O=C(O)CN1C(=O)/C(=C/C=C/c2ccccc2)SC1=S | 20.6* | 0.2 | 4.9 | -1.8 | 0.1 | 0.2
Cc1cnc(NC(=O)CSc2ccccc2)s1 | -1.1 | -1.7 | 1.4 | 4.8 | 7.0 | 0.1
O=C(Cn1c(-c2ccccc2)noc1=O)NCc1ccccc1 | 12.7* | / | 1.9 | -1.1 | 2.3 | 0.2
Nc1nc(CSC(=S)N2CCN(c3ccccc3)CC2)nc(Nc2ccc(F)cc2)n1 | 25.2* | 1.4 | 47.8 | -6.5 | -7.1 | 1.0
O=C(Nc1ccc(OCc2ccccc2)cc1)c1ccccc1 | -6.8 | -0.3 | -2.0 | 0.3 | -1.6 | 0.0
COc1ccc(NS(=O)(=O)c2ccc(O)c(C(=O)OCC(=O)NC(C)C3CC4CCC3C4)c2)cc1 (stereo unspecified) | -5.3 | -7.0 | 9.5 | -4.6 | 0.4 | -0.1
Cc1ccc(CSc2nnc(SCC(=O)N/N=C/c3c(C)nn(-c4ccccc4)c3C)s2)cc1 | -5.2 | 30.2 | 4.1 | 0.0 | 3.0 | 0.6
CC(=O)C12CCCCC1CC1[C@@H]3CC(C)C4=CC(=O)CC[C@]4(C)C3CC[C@@]12C (stereo partly specified) | 22.0* | -47.8 | 10.6 | -6.1 | -6.9 | -0.1
O=C(O)CC/C(=C\c1ccc(N2CCOCC2)c([N+](=O)[O-])c1)c1nc2ccccc2s1 | 4.5 | -16.9 | -5.9 | -0.5 | -0.8 | 0.1
O=c1cc(N2CCN(c3cccc(C(F)(F)F)c3)CC2)[nH]c(=O)n1-c1ccccc1 | / | / | / | 2.4 | -7.6 | /
O=C(O)CC/C(=C\c1ccc(Cl)c([N+](=O)[O-])c1)c1nc2ccccc2s1 | 29.9* | 5.5 | 3.7 | -4.8 | -5.7 | -0.2
O=C(c1cc(C2CCCCN2C(=O)CCCc2ccccc2)on1)N1CCOCC1 (stereo unspecified) | / | / | / | 0.2 | -2.0 | 0.0
CCC(NC(=O)c1ccc2c(ccn2Cc2cccc(-c3ccc(C(=O)O)cc3)c2)c1)c1ccccc1 (stereo unspecified) | / | / | / | -8.0 | -8.9 | /
Cc1ccc(Nc2cc(C)nc3ncnn23)c(Cl)c1 | -0.3 | 23.0 | -0.7 | 3.7 | 1.7 | 0.1
Cn1c(SCC(=O)Nc2sccc2C(N)=O)nc2ccccc2c1=O | 35.1* | / | -5.0 | -7.3 | -0.5 | 0.4
SMILES | GRIN3A LBD mod | Lipid droplet | GASC-1 inh | NPR1 activator | NPR2 activator | aDG glyco up
O=C(Nc1nc(-c2cccnc2)cs1)c1cccc([N+](=O)[O-])c1 | -3.2 | 16.7 | 9.1 | -3.7 | -1.3 | 0.4
CCc1ccc(OCC(=O)NC(NC(=S)Nc2ccccc2OC)C(Cl)(Cl)Cl)cc1 (stereo unspecified) | 6.9 | 7.4 | -7.2 | -19.6 | -7.7 | 1.0
CN(C)c1nc(N)nc2c1ncn2C1OC(CO)CC1O (stereo unspecified) | / | / | / | -0.5 | 10.9 | -0.2
O=C(NCCc1ccncc1)Nc1ccc(Cl)c(Cl)c1 | 18.0* | 5.4 | 5.3 | -5.3 | -1.7 | 0.0
Cc1cc(C)cc(NC(=O)C(Sc2ncnc3ccccc23)c2ccccc2)c1 (stereo unspecified) | -4.8 | -7.1 | 5.8 | -14.7 | -15.3 | 0.1
Brc1ccc(Nc2nc(-c3cccnc3)cs2)cc1 | 21.4* | 1.2 | 10.7 | -6.0 | -7.5 | 0.0
COc1ccc(C=O)cc1CSc1ccccn1 | -0.5 | -2.9 | 6.2 | 1.1 | -3.2 | 0.0
O=C(CSc1nc(-c2cccs2)cc(C(F)(F)F)n1)Nc1cc(OCC(F)(F)C(F)F)cc([N+](=O)[O-])c1 | 10.2* | 10.5 | -5.2 | -1.7 | 1.1 | 1.6
N#C/C(=C\c1ccc([N+](=O)[O-])o1)c1nc2ccccc2[nH]1 | 22.2* | 0.0 | 4.8 | 30.8 | 34.0 | /
CC1(C)Nc2ccccc2C(=O)N1c1ccc(Br)cc1 | 13.3* | / | -12.1 | 3.2 | 3.8 | 0.0
Cc1ccc(Cl)cc1NC(=O)c1ccccc1OCC(=O)Nc1ccc(Cl)cc1 | 29.5* | 17.3 | -9.8 | -6.7 | -7.3 | -0.6
CSc1ncc(C(=O)Nc2ccc(Br)cn2)c(C)n1 | -0.7 | -1.8 | 6.3 | 3.1 | -0.2 | 0.1
COCCNc1nc(N2CCCCC2)c2cnn(C)c2n1 | 1.0 | 2.9 | -9.9 | 0.8 | 2.0 | 0.1
COc1ccc(C(C(=O)NC(C)(C)C)n2c(-c3ccc(=O)[nH]c3)nc3ccccc32)cc1 (stereo unspecified) | / | / | / | 45.3* | 45.4* | -0.1
CCCc1c(C(=O)N/N=C/c2ccccc2OCc2ccc(F)cc2)nnn1-c1nonc1N | 6.4 | 21.3 | -3.2 | 2.3 | -8.4 | -0.1
N#CC1C=Cc2c(ccc3ccccc23)N1C(=O)c1ccccc1 (stereo unspecified) | 1.0 | / | / | -8.4 | -4.3 | -0.3
COc1ccc(/C=C/C(=O)OCc2csc(-c3ccccc3)n2)cc1OC | 17.6* | -5.9 | -9.6 | 1.0 | 4.7 | -0.3
CS(=O)(=O)n1c2ccccc2c(=O)n1-c1ccccc1CCl | / | / | / | 2.3 | 0.6 | 0.1
Cc1noc(C)c1CCC(=O)N1CCCC(N2CCN(c3ccc(F)cc3)CC2)C1 (stereo unspecified) | -0.9 | -6.0 | -0.3 | 1.8 | 1.9 | -0.2
COc1cc(Cl)ccc1OC1(C)CCN(Cc2cccc(OC)c2OC)C1 (stereo unspecified) | / | / | / | -19.4 | -16.4 | -0.3
COC(=O)[C@]1(C)N[C@H](CN(C)S(=O)(=O)c2ccc(C)cc2)[C@@H]2C(=O)N(Cc3ccccc3)C(=O)[C@@H]21 | 0.8 | / | 61.6* | 3.1 | -3.0 | 0.0
COc1cc2c(cc1OC)[C@H](C)N(C(=O)NCc1ccccc1)CC2 | -1.8 | / | ? | -0.2 | 2.2 | -0.1
O=C(Nc1ccc(F)cc1)C(c1ccccc1)N1CCN(CC(=O)N2CCCC2)CC1 (stereo unspecified) | -0.2 | / | / | -2.6 | -1.4 | 0.3
